In experiment [1] the target is Maternal embryonic leucine zipper kinase (Homo sapiens) (UniProt Q14680). Kind of experiment: Inhibition of MELK (unknown origin) at 1 uM relative to control. The procedure, abridged: (§1)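 Single-concentration screen of each compound against a 59-protein-kinase panel, run at 10 µM or 1 µM. Activity relative to control is shown as a heat map across the panel.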
The target of experiment [2] is MAP kinase-interacting serine/threonine-protein kinase 2 (Homo sapiens) (UniProt Q9HBH9). Kind of experiment: Inhibition of MNK2 (unknown origin) at 1 uM relative to control. The procedure, abridged:
as §1

The target in experiment [3] is Calcium/calmodulin-dependent protein kinase type 1 (Homo sapiens) (UniProt Q14012). Kind of experiment: Inhibition of CAMK1 (unknown origin) at 1 uM relative to control. The procedure, abridged:
(§2)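 Single-point screen of each compound against a panel of 59 protein kinases, at 1 or 10 μM. The panel data are also summarised as a rescaled geometric mean selectivity score.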

Experiment [4] concerns the target T1, Ephrin type-B receptor 3 (Homo sapiens) (UniProt P54753).
T1 sequence (whole entry): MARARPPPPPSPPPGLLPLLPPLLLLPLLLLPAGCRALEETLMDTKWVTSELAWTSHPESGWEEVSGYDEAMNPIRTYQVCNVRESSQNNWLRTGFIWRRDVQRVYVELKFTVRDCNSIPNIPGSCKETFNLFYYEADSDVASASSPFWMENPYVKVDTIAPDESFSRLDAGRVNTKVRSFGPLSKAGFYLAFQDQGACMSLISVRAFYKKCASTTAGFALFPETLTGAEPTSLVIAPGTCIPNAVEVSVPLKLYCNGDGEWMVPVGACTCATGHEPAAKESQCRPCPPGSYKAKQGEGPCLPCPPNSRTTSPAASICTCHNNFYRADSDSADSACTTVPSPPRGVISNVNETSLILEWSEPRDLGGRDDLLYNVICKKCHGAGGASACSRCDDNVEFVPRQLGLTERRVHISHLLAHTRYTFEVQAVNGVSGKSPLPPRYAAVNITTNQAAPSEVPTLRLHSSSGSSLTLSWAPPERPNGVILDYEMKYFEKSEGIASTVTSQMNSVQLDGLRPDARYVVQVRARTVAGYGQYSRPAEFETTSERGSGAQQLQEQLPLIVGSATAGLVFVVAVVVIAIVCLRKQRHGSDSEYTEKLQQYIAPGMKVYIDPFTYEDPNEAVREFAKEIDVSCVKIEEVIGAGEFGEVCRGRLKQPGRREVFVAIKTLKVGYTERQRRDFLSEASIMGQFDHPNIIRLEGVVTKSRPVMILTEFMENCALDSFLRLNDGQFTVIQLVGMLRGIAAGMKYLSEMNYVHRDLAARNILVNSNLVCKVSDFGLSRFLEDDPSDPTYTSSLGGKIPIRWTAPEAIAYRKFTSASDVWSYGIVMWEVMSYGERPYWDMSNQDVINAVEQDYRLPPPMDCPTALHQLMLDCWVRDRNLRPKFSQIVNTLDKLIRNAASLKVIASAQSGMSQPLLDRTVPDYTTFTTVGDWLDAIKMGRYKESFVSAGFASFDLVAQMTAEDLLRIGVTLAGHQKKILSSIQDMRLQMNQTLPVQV
The experiment is described as follows: Inhibition of EPHB3 (unknown origin) at 1 uM relative to control. The method, boiled down:
as §2

The species entered for the next experiment is Homo sapiens. The experiment is described as follows: Inhibition of PKA (unknown origin) at 1 uM relative to control. The procedure, abridged: as §1
Experiment [5] has as its target T2, Serine/threonine-protein kinase Nek2 (Homo sapiens) (UniProt P51955).
T2 sequence (whole entry): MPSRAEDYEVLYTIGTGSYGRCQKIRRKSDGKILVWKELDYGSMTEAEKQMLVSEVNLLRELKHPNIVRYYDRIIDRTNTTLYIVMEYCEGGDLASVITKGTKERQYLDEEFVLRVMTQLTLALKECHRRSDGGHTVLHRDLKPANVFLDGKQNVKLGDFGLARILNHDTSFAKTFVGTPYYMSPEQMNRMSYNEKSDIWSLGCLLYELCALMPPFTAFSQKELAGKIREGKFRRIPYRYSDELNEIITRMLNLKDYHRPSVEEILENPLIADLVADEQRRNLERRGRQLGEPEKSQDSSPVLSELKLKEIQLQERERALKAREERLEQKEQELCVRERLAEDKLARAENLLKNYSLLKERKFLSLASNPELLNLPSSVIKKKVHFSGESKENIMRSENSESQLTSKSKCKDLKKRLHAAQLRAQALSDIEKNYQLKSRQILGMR
The experiment is described as follows: Inhibition of NEK2a (unknown origin) at 1 uM relative to control. The procedure, abridged: as §1

For experiment [6], the target named is SRSF protein kinase 1 (Homo sapiens) (UniProt Q96SB4). Kind of experiment: Inhibition of SRPK1 (unknown origin) at 1 uM relative to control. The procedure, abridged:
(§3)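 Single-concentration screen across a panel of 59 protein kinases, with each compound tested at one fixed concentration. The read-out is residual kinase activity relative to control. Panel results are also condensed into a rescaled geometric mean (RGM) selectivity score.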

For experiment [7], the target named is MAP kinase-interacting serine/threonine-protein kinase 1 (Homo sapiens) (UniProt Q9BUB5). Kind of experiment: Inhibition of MNK1 (unknown origin) at 1 uM relative to control. The method, boiled down: as §1
Experiment [8] deals with Insulin receptor-related protein (Homo sapiens) (UniProt P14616). Kind of experiment: Inhibition of IRR (unknown origin) at 1 uM relative to control. The procedure, abridged: as §2
The target in experiment [9] is Serine/threonine-protein kinase PAK 4 (Homo sapiens) (UniProt O96013). The experiment is described as follows: Inhibition of PAK4 (unknown origin) at 1 uM relative to control. The procedure, abridged:
as §1

The target in experiment [10] is Casein kinase I (Homo sapiens) (UniProt Q9HCP0+P78368+P48730+P49674+P48729). The experiment is described as follows: Inhibition of CK1 (unknown origin) at 1 uM relative to control. Type of experiment: protein assay. The method, boiled down: as §2
Experiment [11] deals with Tyrosine-protein kinase SYK (Homo sapiens) (UniProt P43405). Kind of experiment: Inhibition of SYK (unknown origin) at 1 uM relative to control. The procedure, abridged:
as §3

Experiment [12] deals with Phosphorylase kinase (Homo sapiens) (UniProt P15735+P46020+P46019+Q93100+Q16816). The experiment is described as follows: Inhibition of PHK (unknown origin) at 1 uM relative to control. Type of experiment: protein-complex assay. The procedure, abridged: as §1
In experiment [13] the target is Ribosomal protein S6 kinase alpha-3 (Homo sapiens) (UniProt P51812). The experiment is described as follows: Inhibition of RSK2 (unknown origin) at 1 uM relative to control. The method, boiled down:
as §3

The target in experiment [14] is 3-phosphoinositide-dependent protein kinase 1 (Homo sapiens) (UniProt O15530). The experiment is described as follows: Inhibition of PDK1 (unknown origin) at 1 uM relative to control.
For experiment [15], the target named is RAC-alpha serine/threonine-protein kinase (Homo sapiens) (UniProt P31749). Kind of experiment: Inhibition of PKBa (unknown origin) at 1 uM relative to control. The procedure, abridged: as §1
Experiment [16] deals with RAC-beta serine/threonine-protein kinase (Homo sapiens) (UniProt P31751). The experiment is described as follows: Inhibition of PKBb (unknown origin) at 1 uM relative to control. The procedure, abridged: as §1
Experiment [17] has as its target Ribosomal protein S6 kinase beta-1 (Homo sapiens) (UniProt P23443). The experiment is described as follows: Inhibition of S6K1 (unknown origin) at 1 uM relative to control. The procedure, abridged: as §3
The target in experiment [18] is Glycogen synthase kinase-3 beta (Homo sapiens) (UniProt P49841). The experiment is described as follows: Inhibition of GSK3b (unknown origin) at 1 uM relative to control. The procedure, abridged:
as §2

Sequence of SRSF protein kinase 1 (Homo sapiens) (Q96SB4 whole entry): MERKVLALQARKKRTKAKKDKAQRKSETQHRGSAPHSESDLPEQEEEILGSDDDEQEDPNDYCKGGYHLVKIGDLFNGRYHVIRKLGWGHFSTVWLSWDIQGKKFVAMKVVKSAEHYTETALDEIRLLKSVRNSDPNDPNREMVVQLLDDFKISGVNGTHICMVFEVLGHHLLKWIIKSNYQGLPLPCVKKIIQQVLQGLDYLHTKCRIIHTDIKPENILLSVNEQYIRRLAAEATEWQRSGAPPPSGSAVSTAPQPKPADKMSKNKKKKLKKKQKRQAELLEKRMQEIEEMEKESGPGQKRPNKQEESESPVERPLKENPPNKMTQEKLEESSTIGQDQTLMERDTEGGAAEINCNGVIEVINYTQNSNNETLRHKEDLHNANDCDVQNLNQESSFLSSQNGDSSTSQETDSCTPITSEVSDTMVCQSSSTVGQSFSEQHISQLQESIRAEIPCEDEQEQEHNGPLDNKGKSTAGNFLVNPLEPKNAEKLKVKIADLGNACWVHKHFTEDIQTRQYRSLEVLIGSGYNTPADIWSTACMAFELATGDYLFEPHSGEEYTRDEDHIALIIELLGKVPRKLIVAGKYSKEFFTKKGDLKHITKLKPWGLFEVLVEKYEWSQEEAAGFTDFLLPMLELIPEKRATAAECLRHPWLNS
Sequence of MAP kinase-interacting serine/threonine-protein kinase 1 (Homo sapiens) (Q9BUB5 whole entry, looked up): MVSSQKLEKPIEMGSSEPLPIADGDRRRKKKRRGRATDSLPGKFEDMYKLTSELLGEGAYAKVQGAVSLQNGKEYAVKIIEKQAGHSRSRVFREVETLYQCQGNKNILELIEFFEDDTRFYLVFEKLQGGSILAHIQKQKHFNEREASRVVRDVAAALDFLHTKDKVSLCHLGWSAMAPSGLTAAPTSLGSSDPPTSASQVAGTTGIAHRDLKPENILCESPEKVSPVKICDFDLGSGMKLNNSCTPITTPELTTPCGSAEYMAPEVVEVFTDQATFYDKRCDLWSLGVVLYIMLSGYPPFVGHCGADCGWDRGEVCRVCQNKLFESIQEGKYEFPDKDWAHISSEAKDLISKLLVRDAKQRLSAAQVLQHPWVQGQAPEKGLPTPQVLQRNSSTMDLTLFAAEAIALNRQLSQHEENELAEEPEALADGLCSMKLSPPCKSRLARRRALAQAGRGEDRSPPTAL
Sequence of Maternal embryonic leucine zipper kinase (Homo sapiens) (Q14680 whole entry, looked up): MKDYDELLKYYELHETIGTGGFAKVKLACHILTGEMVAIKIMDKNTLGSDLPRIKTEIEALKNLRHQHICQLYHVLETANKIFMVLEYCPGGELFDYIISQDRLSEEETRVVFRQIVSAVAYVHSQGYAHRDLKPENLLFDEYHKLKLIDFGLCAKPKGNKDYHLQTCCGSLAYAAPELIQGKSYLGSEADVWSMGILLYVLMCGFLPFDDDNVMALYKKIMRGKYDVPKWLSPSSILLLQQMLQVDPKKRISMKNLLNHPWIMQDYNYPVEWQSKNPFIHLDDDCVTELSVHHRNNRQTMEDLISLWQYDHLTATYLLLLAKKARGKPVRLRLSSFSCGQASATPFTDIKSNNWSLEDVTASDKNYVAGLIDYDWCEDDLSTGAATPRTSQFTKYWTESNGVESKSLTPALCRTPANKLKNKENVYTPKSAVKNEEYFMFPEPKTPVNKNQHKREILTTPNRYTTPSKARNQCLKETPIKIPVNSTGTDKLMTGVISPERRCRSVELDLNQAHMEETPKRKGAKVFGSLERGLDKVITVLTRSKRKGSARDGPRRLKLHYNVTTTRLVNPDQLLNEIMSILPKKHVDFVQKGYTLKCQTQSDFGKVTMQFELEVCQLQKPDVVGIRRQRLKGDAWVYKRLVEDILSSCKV
Sequence of Calcium/calmodulin-dependent protein kinase type 1 (Homo sapiens) (Q14012 whole entry, looked up): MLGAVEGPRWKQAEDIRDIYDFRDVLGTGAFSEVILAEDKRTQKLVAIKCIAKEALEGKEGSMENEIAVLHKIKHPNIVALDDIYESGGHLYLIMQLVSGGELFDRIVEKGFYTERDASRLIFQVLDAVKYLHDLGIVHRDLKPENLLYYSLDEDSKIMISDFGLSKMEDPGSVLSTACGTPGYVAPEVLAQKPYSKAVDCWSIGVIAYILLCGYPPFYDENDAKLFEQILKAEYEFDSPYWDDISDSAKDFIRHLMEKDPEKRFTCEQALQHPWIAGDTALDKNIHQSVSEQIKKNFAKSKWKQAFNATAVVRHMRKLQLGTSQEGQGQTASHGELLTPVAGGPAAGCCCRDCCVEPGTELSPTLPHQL
Sequence of Ribosomal protein S6 kinase alpha-3 (Homo sapiens) (P51812 whole entry): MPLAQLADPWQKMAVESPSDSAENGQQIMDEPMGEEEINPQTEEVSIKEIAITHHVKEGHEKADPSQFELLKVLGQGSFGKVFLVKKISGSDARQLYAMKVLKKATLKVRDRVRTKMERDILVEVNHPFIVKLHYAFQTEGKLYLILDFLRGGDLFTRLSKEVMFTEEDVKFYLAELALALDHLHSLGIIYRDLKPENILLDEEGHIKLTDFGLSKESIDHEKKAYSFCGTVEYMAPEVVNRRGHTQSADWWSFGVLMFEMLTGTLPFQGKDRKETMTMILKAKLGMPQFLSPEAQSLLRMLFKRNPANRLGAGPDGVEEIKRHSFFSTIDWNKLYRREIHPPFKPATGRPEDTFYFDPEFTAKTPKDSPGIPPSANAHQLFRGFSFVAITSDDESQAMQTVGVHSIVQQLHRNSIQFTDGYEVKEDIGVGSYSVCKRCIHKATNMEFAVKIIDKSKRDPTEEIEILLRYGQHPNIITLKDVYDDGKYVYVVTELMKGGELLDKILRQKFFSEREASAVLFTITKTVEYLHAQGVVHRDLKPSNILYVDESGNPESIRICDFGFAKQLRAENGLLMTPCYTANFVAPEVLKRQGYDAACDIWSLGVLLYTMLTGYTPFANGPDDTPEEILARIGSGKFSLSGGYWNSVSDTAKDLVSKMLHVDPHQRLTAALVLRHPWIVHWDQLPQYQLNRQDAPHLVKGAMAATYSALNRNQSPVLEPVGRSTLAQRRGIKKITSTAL
Sequence of RAC-beta serine/threonine-protein kinase (Homo sapiens) (P31751 whole entry): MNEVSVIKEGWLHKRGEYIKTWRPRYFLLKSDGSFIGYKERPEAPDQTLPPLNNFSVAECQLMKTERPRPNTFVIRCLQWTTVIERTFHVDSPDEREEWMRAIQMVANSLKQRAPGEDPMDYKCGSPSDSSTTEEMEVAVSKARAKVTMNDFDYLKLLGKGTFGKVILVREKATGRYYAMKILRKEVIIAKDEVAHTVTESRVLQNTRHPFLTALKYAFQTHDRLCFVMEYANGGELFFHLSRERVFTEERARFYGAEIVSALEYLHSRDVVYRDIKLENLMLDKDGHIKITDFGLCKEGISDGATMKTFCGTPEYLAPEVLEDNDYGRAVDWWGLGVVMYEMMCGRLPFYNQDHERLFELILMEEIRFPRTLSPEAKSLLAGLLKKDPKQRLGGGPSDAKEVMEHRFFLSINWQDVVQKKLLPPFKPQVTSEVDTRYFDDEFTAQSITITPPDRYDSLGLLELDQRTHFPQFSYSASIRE
Sequence of Insulin receptor-related protein (Homo sapiens) (P14616 27-742 limits assumed): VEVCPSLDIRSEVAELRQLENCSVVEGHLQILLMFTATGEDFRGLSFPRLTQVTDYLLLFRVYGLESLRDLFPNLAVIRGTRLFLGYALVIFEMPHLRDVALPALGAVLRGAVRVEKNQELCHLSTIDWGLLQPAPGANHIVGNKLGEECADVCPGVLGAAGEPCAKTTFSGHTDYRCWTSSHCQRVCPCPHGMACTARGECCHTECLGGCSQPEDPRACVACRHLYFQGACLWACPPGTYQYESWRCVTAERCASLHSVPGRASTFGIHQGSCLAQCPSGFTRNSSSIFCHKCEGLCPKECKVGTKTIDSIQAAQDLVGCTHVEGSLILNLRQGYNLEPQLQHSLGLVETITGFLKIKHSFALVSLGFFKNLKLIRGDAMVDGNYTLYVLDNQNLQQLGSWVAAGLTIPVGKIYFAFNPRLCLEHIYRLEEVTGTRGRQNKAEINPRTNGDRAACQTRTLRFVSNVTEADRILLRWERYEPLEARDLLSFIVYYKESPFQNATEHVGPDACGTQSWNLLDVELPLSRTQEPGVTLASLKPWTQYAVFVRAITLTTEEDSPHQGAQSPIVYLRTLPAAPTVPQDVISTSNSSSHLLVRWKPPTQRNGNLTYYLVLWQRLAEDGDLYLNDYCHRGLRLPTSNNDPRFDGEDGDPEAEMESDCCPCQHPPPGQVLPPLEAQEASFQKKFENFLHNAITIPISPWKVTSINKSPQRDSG
Sequence of Insulin receptor-related protein (Homo sapiens) (P14616 747-1297 limits assumed): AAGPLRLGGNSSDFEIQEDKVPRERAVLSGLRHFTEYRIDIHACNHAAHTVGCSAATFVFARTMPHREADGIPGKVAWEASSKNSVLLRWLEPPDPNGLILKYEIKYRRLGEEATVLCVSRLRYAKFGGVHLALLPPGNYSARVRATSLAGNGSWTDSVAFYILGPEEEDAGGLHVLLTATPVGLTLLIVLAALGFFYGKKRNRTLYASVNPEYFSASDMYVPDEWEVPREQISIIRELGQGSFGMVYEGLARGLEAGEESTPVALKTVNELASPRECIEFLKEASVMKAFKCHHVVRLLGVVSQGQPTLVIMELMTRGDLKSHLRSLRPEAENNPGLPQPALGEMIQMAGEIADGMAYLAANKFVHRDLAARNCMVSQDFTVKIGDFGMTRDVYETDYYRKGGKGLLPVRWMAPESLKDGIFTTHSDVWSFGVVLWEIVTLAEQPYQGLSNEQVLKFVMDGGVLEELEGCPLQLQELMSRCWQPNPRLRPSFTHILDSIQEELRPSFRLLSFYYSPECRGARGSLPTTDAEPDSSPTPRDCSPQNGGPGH

As a reminder, the inhibition is the share of the control response that was lost under treatment. As to `CC(C)n1cc(-c2n[nH]c3ccnc(OC4CCOCC4)c23)cn1`, the inhibition stood at 84% in experiment [1]; 5% in [2]; 36% in experiment [3]; 0% in experiment [4]; 11% in the experiment listed under Homo sapiens; 8% in [5]. Further, the inhibition worked out at 0% in experiment [6]; 0% in experiment [7]; 45% in experiment [8]; 46% in experiment [9]; 0% in experiment [10]; 0% in experiment [11]. For the same compound, the inhibition in experiment [12] was 41%; in experiment [13] it was 58%; in [14], 5%; in experiment [15] it was 0%; in [16], 27%; in experiment [17], 16%. For the same compound, the inhibition in [18] was 90%.
As to `c1cc(-c2n[nH]c3ccnc(OC4CCOCC4)c23)cc(N2CCOCC2)n1`, the inhibition in experiment [1] stood at 79%; in experiment [2] it was 13%; in [3], 7%; in [4] it was 0%; in the experiment filed under Homo sapiens it was 26%; in [5], 0%. Moreover, the inhibition in [6] was 0%; in experiment [7], 2%; in [8], 3%; in experiment [9] it was 0%; in experiment [10] it was 0%; in [11], 0%. For the same compound, the inhibition in experiment [12] came out at 15%; in experiment [13], 0%; in experiment [14], 0%; in experiment [15] it was 0%; in [16], 0%; in experiment [17] it was 0%. This compound had an inhibition in experiment [18] of 36%.

(Values after ChEMBL document CHEMBL4330096, “Discovery of potent and selective 5-azaindazole inhibitors of leucine-rich repeat kinase 2 (LRRK2) - Part 1” (Bioorg Med Chem Lett, 2019).)
